Source: ChEMBL document CHEMBL1781909, “Potent mGluR5 antagonists: pyridyl and thiazolyl-ethynyl-3,5-disubstituted-phenyl series” (Bioorg Med Chem Lett, 2011)

Experiments:
[1] = target: T1, Metabotropic glutamate receptor 5 (Rattus norvegicus, UniProt P31424); experiment: Antagonist activity at rat mGluR5 expressed in human HEK-293 cells assessed as inhibition of glutamate-induced intracellular calcium mobilization; type: functional, cell-based, HEK293
[2] = target: T1, Metabotropic glutamate receptor 5; experiment: Displacement of [3H]methoxy-PEPY from rat mGluR5 expressed in human HEK-293 cells by liquid scintillation counting; type: cell-based, HEK293
How it was run: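 Membranes from stable rat mGluR5-HEK293A cells (10 µg/well) incubated with 2 nM [3H]methoxy-PEPY in 50 mM Tris/0.9% NaCl, pH 7.4, with or without compound, 1 h at room temperature with shaking. Filtered on GF/B, washed three times, counted by liquid scintillation. Ki derived from fitted IC50; three experiments in duplicate.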

Rattus norvegicus = experiment: Analgesic activity in ip dosed rat post-operative pain model; type: functional
[3] = Octanol-phosphate buffer partition coefficient, log D of the compound at pH 7.4; type: physicochemical
How it was run: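 Log D measured as partition of the [123I]-labelled compound between octanol and phosphate buffer pH 7.4.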

T1 sequence (P31424 whole entry): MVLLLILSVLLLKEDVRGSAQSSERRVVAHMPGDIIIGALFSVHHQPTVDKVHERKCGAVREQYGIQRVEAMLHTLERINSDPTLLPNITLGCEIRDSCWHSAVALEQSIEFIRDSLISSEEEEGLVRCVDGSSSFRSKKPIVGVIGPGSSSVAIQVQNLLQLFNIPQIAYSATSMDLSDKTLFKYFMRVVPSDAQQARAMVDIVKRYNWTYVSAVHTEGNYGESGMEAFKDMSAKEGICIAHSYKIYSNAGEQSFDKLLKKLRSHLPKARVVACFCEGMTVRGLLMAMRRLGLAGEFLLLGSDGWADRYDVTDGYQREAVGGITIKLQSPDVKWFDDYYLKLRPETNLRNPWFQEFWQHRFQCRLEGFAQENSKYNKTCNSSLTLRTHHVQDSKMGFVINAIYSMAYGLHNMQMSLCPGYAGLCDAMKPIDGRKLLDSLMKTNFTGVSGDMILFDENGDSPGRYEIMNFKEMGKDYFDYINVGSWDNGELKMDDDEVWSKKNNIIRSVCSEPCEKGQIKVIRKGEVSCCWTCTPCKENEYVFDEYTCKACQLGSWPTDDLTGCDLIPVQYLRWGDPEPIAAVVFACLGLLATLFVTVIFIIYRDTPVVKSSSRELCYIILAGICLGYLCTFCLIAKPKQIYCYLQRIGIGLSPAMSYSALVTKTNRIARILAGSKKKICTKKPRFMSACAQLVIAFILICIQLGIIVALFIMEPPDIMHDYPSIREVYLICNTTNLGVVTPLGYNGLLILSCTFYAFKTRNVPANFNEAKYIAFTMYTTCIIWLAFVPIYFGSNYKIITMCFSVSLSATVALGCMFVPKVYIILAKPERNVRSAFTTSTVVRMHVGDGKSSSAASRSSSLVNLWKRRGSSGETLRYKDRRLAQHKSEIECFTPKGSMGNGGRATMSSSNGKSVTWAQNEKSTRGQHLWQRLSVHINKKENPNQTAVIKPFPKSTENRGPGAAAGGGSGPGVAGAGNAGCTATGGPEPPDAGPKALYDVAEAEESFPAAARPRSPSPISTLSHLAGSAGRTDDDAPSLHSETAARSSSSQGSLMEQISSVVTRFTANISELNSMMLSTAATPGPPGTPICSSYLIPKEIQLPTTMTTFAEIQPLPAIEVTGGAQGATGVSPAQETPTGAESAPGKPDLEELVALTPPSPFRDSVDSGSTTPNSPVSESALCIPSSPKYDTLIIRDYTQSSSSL

Compound	IC50 [1]	Ki [2]	also measured
N#Cc1cc(C#Cc2ccccn2)cc([N+](=O)[O-])c1	1.32 nM	–	–
O=[N+]([O-])c1cc(Br)cc(C#Cc2ccccn2)c1	0.39 nM	–	–
Cc1cccc(C#Cc2cc(C#N)cc([N+](=O)[O-])c2)n1	3.68 nM	–	–
O=[N+]([O-])c1cc(I)cc(C#Cc2ccccn2)c1	2.09 nM	–	–
N#Cc1cc(I)cc(C#Cc2ccccn2)c1	0.66 nM	–	–
Cc1nc(C#Cc2cc(Br)cc([N+](=O)[O-])c2)cs1	0.73 nM	0.93 nM	–
Cc1cccc(C#Cc2ccccc2)n1	–	–	ED50 (Rattus norvegicus): 15 mg/kg
Cc1cccc(C#Cc2cc(Br)cc([N+](=O)[O-])c2)n1	0.63 nM	–	–
Cc1ccc(C#Cc2cc(C#N)cc([N+](=O)[O-])c2)nc1	2.64 nM	–	–
Cc1ccc(C#Cc2cc(Cl)cc(C#N)c2)nc1	1.22 nM	–	–
Cc1nc(C#Cc2cc(F)cc([N+](=O)[O-])c2)cs1	0.61 nM	0.3 nM	–
Cc1cccc(C#Cc2cc([123I])cc(C#N)c2)n1	–	–	logD [3]: 2.3
Cc1nc(C#Cc2cc(Cl)cc(C#N)c2)cs1	1.61 nM	0.127 nM	–
Cc1nc(C#Cc2cc(Br)cc(C#N)c2)cs1	1.06 nM	0.106 nM	–
Cc1nc(C#Cc2cc(Br)cc(Br)c2)cs1	1.45 nM	0.69 nM	–
Cc1nc(C#Cc2cc(I)cc(C#N)c2)cs1	1.05 nM	2.14 nM	–
Cc1nc(C#Cc2cc(C#N)cc([N+](=O)[O-])c2)cs1	2.63 nM	0.36 nM	–

More lines, main results first:

IC50 [1]	Ki [2]	Compound	also measured
1.02 nM	–	Cc1ccc(C#Cc2cc(Br)cc(C#N)c2)nc1	–
1.89 nM	0.36 nM	Cc1nc(C#Cc2cc(F)cc(C#N)c2)cs1	–
7.36 nM	–	Cc1ccc(C#Cc2cc(Br)cc([N+](=O)[O-])c2)nc1	–
0.66 nM	–	O=[N+]([O-])c1cc(F)cc(C#Cc2ccccn2)c1	–
0.71 nM	–	Cc1cccc(C#Cc2cc(I)cc(C#N)c2)n1	–
1.75 nM	1.84 nM	Cc1nc(C#Cc2cc(I)cc([N+](=O)[O-])c2)cs1	–
1.22 nM	–	Cc1cccc(C#Cc2cc(Cl)cc(C#N)c2)n1	–
0.32 nM	–	Cc1ccc(C#Cc2cc(F)cc(C#N)c2)nc1	–
1.11 nM	1.06 nM	Cc1nc(C#Cc2cc(F)cc(Br)c2)cs1	–
1.03 nM	–	N#Cc1cc(Cl)cc(C#Cc2ccccn2)c1	–
1.22 nM	–	Cc1cccc(C#Cc2cc(F)cc(C#N)c2)n1	–
